Calls of active or inactive are those of the source.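 How the source made its calls, unless noted: active means fluorescence slope after compound addition differing from the mean of all tested samples at 99.7% confidence, mostly higher but some lower; inactive means the rest.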
Experiments:
[1] = inhibitors of TNFa-induced NFkB p65 translocation, primary screen, imaging, HUVEC, MLSMR starter and 10KST1 sets (AID 438;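 active means inhibition above 20% together with a positive visual image hit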;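 further: compound added about 3h40 before a 20 min TNFalpha stimulation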;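 on inhibition: signal is the nuclear over cytoplasmic p65 intensity ratio per well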); settings: HUVEC TNFa-induced p65 nuclear translocation; cell count: measured here: nuclei count (cytotoxicity indicator), at 2.08 µM; inhibition: at 2 µM, stronger effect = higher value, 0% TNFa-plus-vehicle, 100% no-TNFa wells
[2] = inhibitors of mutant huntingtin aggregation, primary screen, imaging, exon1htt(103Q)mCFP cells, high-content imaging (AID 483;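 active means visual image review flags a hit and inhibition of aggregation exceeds 20%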;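 further: compound exposure lasted 3 days before fixation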;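 on nuclei count: percent of the per-plate median nuclei count of sample wells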); settings: exon1htt(103Q)mCFP cell line, aggregate imaging, at 2 µM; inhibition of aggregation: stronger effect = higher value; nuclei count: measured here: cell count, toxicity
[3] = inhibitors of E-selectin induction by TNFa, primary screen, imaging, HUVEC, immunofluorescence, MLSMR starter and 10KST1 sets (AID 487;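 active means visually confirmed hit in the image check and inhibition above 20%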;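 on inhibition: signal is fraction of cell area covered by stained E-selectin grains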;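 on nuclei count: 100% = median nuclei count of all wells on the same plate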); settings: HUVEC TNFalpha-induced E-selectin immunofluorescence imaging, at 2 µM; inhibition: stronger effect = higher value; nuclei count: measured here: cell number, toxicity
[4] = biological target: Voltage-gated potassium channel subunit beta-2 (Rattus norvegicus) (UniProt P62483); experiment: KvBeta enzyme negative modulators, primary screen, biochemical, NADPH fluorescence (AID 622;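 active means fluorescence slope higher than the sample average by over 3 SD, cut at about -0.22 in these data, passing the limit was not always enough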;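 further: slope of raw intensity against log time taken from 70 to 1610 s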); settings: recombinant KvBeta, 4-cyanobenzaldehyde reduction, at 10 µM, stronger effect = higher value
[5] = biological target: Voltage-gated potassium channel subunit beta-2 (Rattus norvegicus) (UniProt P62483); experiment: KvBeta positive modulators, primary screen, biochemical, NADPH fluorescence (AID 623;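 active means NADPH fluorescence slope more negative than the mean of all samples by about 3 SD, 99.7% confidence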;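 further: fluorescence intensity change per second fitted from 20 to 320 s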); settings: Recombinant KvBeta, NADPH fluorescence decrease slope, 10 min; at 10 µM; stronger effect = lower value
[6] = biological target: Muscarinic acetylcholine receptor M4 (Homo sapiens) (UniProt P08173); experiment: compounds altering M4/GIRK thallium flux, either direction, primary screen, M4 allosteric agonist project, cell-based, HEK293 M4/GIRK, BTC-AM (AID 625); settings: at 10 µM, actives lie on both sides;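 further: thallium influx through GIRK channels coupled to M4 in HEK293 cells with BTC-AM dye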
Method in brief: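 assay system = HEK293 cells with M4 receptor and GIRK channels | medium = pH 7.3 thallium assay buffer | doses = 10 µM final, single point | timing = cells overnight at 37 °C, BTC-AM loading 1 h, reads 2 min total | signal = BTC-AM fluorescence, 1 Hz kinetic reads | read-out = post-addition slope, 15–24 s, of baseline-normalized fluorescence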

[7] = inhibitors of Sendai virus-induced IRF3 signaling, primary screen, TLR/RLR signaling modifier project, cell-based, Sendai virus stimulus, luciferase, 10K MLSCN set (AID 602276;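 active means inhibition at or above 50% at 10 µM; inactive means inhibition below 50%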;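 further: firefly luciferase from ISG56 promoter only with Renilla not read in this screen; 0% = Sendai virus plus DMSO and 100% = medium plus DMSO without virus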); settings: HEK293 RL24 IRF3 luciferase reporter, at 10 µM, stronger effect = higher value
[8] = inhibitors of poly I:C-induced TLR3 signaling, primary screen, cell-based, poly I:C stimulus, luciferase, 10K MLSCN set (AID 602277;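 active means inhibition of the reporter signal at or above 50%; inactive means inhibition below 50%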); settings: HEK293-TLR3 RL24 IRF3 luciferase reporter, at 10 µM, stronger effect = higher value

Voltage-gated potassium channel subunit beta-2 (Rattus norvegicus), sequence (P62483 whole entry, looked up): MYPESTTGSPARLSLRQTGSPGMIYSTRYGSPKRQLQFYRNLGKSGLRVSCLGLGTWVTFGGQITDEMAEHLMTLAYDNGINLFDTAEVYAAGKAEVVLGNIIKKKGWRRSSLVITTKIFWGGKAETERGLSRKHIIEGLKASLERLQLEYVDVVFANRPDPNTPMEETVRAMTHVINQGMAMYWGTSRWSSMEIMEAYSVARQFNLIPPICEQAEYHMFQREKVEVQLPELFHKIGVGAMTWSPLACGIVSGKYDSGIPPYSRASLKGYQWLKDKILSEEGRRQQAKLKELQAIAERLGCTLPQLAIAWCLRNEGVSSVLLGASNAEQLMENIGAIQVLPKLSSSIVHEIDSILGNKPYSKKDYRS
Muscarinic acetylcholine receptor M4 (Homo sapiens), sequence (P08173 whole entry, looked up): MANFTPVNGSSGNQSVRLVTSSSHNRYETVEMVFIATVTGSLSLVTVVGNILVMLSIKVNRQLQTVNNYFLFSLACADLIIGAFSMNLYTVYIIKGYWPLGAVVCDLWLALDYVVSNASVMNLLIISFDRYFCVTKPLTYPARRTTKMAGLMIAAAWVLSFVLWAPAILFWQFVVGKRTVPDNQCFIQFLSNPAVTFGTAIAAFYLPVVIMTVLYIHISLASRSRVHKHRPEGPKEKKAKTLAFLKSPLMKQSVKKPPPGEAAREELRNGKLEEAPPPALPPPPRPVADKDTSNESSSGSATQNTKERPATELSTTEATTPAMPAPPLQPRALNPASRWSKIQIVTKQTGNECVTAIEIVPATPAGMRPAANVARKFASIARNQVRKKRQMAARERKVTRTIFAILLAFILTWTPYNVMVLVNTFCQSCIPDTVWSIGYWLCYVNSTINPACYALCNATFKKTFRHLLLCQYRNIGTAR

SMILES	cell count [1]	inhibition [1]	inhibition of aggregation [2]	nuclei count [2] [%]	inhibition [3]	nuclei count [3] [%]	fluorescence slope [4]	NADPH fluorescence slope [5]	fluorescence slope [6]	inhibition [7]	inhibition [8]
Cc1ccc(S(=O)(=O)NCCCCC(NC(=O)OC(C)(C)C)C(=O)O)cc1 (centres undefined) (tested in a mixture with another compound)	631	1.1% (inactive)	5.6% (inactive)	99.5	34.4% (inactive)	95.6	-0.6 (inactive)	-3.1e-06 (inactive)	0.00344 (inactive)	15.2% (inactive)	13.1% (inactive)
COc1cc(C(N)=O)ccc1OCc1ccccc1	364	14% (inactive)	-5.1% (inactive)	107	-51.6% (inactive)	110	-0.472 (inactive)	-7.2e-06 (inactive)	0.00562 (inactive)	-12.9% (inactive)	-32.5% (inactive)
CC(=O)c1cccc(NC(=O)c2ccc(NS(C)(=O)=O)cc2)c1	486	-8.9% (inactive)	9% (inactive)	94.4	32.6% (inactive)	98.5	-0.444 (inactive)	-5.1e-05 (inactive)	0.00538 (inactive)	12.2% (inactive)	15.9% (inactive)
CCCCc1ccc(NC(=O)N[C@H](C(=O)O)C(C)CC)cc1 (some centres undefined)	610	-13.3% (inactive)	-22.8% (inactive)	109	-22.1% (inactive)	118	-0.446 (inactive)	-3.7e-05 (inactive)	0.00522 (inactive)	4.79% (inactive)	14.4% (inactive)
COc1cccc(-c2cc(C(=O)Nc3cc(C)n(Cc4ccc(Cl)cc4)n3)no2)c1	498	-5.7% (inactive)	10.2% (inactive)	100	38.9% (inactive)	100	-0.211 (inactive)	-2.5e-05 (inactive)	0.0105 (inactive)	18.7% (inactive)	-60.3% (inactive)
Cc1c(C(=O)O)oc2ccc(S(=O)(=O)NCc3ccccc3)cc12	675	-4.8% (inactive)	21.7% (inactive)	108	-38.4% (inactive)	110	-0.432 (inactive)	4.7e-05 (inactive)	0.00586 (inactive)	-0.0664% (inactive)	11.8% (inactive)
Cc1ccccc1CN1CCNC1=O	624	40.3% (active)	7% (inactive)	88.7	-69.6% (inactive)	138	-0.558 (inactive)	-4e-05 (inactive)	0.00621 (inactive)	23.3% (inactive)	26.8% (inactive)
CCCCN(CC)S(=O)(=O)N1CCC(C(=O)NCc2ccc(F)cc2)CC1	705	-6.9% (inactive)	-1.2% (inactive)	96.5	-8% (inactive)	113	-0.594 (inactive)	-2.1e-05 (inactive)	0.00507 (inactive)	12.4% (inactive)	15.9% (inactive)
CCN(CC)S(=O)(=O)c1ccc2oc(C(=O)O)c(C)c2c1	335	12.8% (inactive)	39.6% (inactive)	85.6	-89.3% (inactive)	104	-0.473 (inactive)	0.000115 (inactive)	0.00522 (inactive)	5.96% (inactive)	11.9% (inactive)
COc1ccc(Cl)cc1NC(=O)c1oc(C)nc1C	555	-0.7% (inactive)	-0.3% (inactive)	97.4	-1% (inactive)	108	-0.35 (inactive)	-4.4e-05 (inactive)	0.00568 (inactive)	25.6% (inactive)	42.6% (inactive)
NC(=O)c1c(NC(=O)CSc2nnc(-c3ccco3)n2-c2ccccc2)sc2c1CCC2	577	-15.4% (inactive)	-3.6% (inactive)	115	50.4% (inactive)	132	-0.525 (inactive)	0.00013 (inactive)	0.00489 (inactive)	30.1% (inactive)	32.9% (inactive)
CCCS(=O)(=O)N1CCCC(C(=O)N2CCC(Cc3ccccc3)CC2)C1 (centres undefined)	662	-11.9% (inactive)	5% (inactive)	105	-82.7% (inactive)	106	-0.5 (inactive)	-0.000282 (inactive)	0.00325 (inactive)	11.3% (inactive)	12.1% (inactive)
CN1CC[n+]2cnc3ccccc3c21	600	1.2% (inactive)	-17.8% (inactive)	103	-9.4% (inactive)	122	-0.585 (inactive)	-8.5e-05 (inactive)	0.00403 (inactive)	16.8% (inactive)	19.3% (inactive)
O=C(NCCCN1CCCC1=O)c1cncc(Br)c1	394	-5.8% (inactive)	14.1% (inactive)	91.8	54.5% (active)	72.7	-0.418 (inactive)	-9.4e-05 (inactive)	0.00605 (inactive)	13.1% (inactive)	24.3% (inactive)

From PubChem BioAssay
